Experimental data reported in ChEMBL document CHEMBL1255281, “Effects on gram-negative and gram-positive bacteria mediated by 5-aminolevulinic Acid and 5-aminolevulinic acid derivatives” (2008).
The source made the active and inactive calls. No cut-off for these calls is given here.

Key:
Staphylococcus aureus [1] = test: Antibacterial activity against methicillin resistant Staphylococcus aureus assessed as microbial survival fraction incubated at 10 mM followed by irradiation at 120 J.cm2 light relative to untreated control; assay type: functional
In short: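 MRSA grown 48 h on Columbia sheep-blood agar, then overnight in tryptone soy broth at 37°C, brought to OD600 ~0.30 and washed twice in PBS pH 6.5. Cells were held with substrate in PBS for 4 h in the dark at 37°C with shaking. About 5 × 10⁷ bacteria were exposed to halogen white light for 40 min (120 J·cm⁻²). CFU were counted on Columbia agar; survival = N_PDI/N₀; mean of n = 4 ± SD.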

Escherichia coli [2] = test: Antibacterial activity against Escherichia coli K-12 assessed as reduction in microbial viability incubated at 0.1 mM followed by irradiation at 120 J.cm2 light; assay type: functional, organism-based
In short: (§1)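 Log-phase cells (OD600 ~0.30) washed twice in PBS (0.1 N, pH 6.5), pelleted, resuspended in freshly made substrate in the same PBS and kept 4 h at 37°C in the dark with shaking. About 5 × 10⁷ bacteria in 2.5 ml were then exposed to white halogen light for 40 min (120 J·cm⁻²). CFU were counted by plating dilutions on Columbia agar. Survival = CFU/ml after PDI ÷ CFU/ml of initial sample; mean of n = 4 ± SD.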

Escherichia coli [3] = test: Induction of photoactive porphyrins in Escherichia coli K-12 assessed as porphyrin level per 10^-6 CFU microbial load incubated at 0.1 mM followed by irradiation at 120 J.cm2 light relative to untreated control; assay type: functional
In short: (§2)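 Cells were loaded 4 h at 37°C in the dark with substrate in PBS (pH 6.5), in parallel with the PDI samples. 10 ml of suspension was pelleted and taken up in ethanol/DMSO/acetic acid (80:20:1). Cells were broken by five 5-s sonication pulses at 0°C and centrifuged. The supernatant was run on HPLC with a gradient (acetate buffer/acetonitrile to methanol/acetonitrile) and fluorescence detection (ex 407, em 620 nm). Total porphyrins are given as pmol·10⁻⁶ CFU.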

Escherichia coli [4] = test: Antibacterial activity against Escherichia coli Ti05 assessed as microbial survival fraction incubated at 1 mM followed by irradiation at 120 J.cm2 light relative to untreated control; assay type: functional; in short: as §1
Escherichia coli [5] = test: Antibacterial activity against Escherichia coli K-12 assessed as reduction in microbial viability incubated at <40 mM for 4 hrs under dark condition; assay type: functional, organism-based
In short: (§3)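 Dark toxicity. Washed log-phase cells (OD600 ~0.30, PBS 0.1 N pH 6.5) were held 4 h at 37°C in the dark with shaking in substrate dissolved in the same PBS and were not illuminated. CFU were counted on Columbia agar. Survival = CFU/ml of nonilluminated sample ÷ CFU/ml of initial sample; mean of n = 4 ± SD.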

Escherichia coli [6] = test: Antibacterial activity against Escherichia coli K-12 assessed as reduction in microbial viability incubated at 40 mM for 4 hrs under dark condition; assay type: functional, organism-based; in short: as §3
Escherichia coli [7] = test: Antibacterial activity against Escherichia coli K-12 assessed as reduction in microbial viability incubated at 40 mM followed by irradiation at 120 J.cm2 light; assay type: functional, organism-based; in short: as §1
Pseudomonas aeruginosa [8] = test: Induction of photoactive porphyrins in Pseudomonas aeruginosa assessed as porphyrin level per 10^-6 CFU microbial load incubated at 1 mM followed by irradiation at 120 J.cm2 light relative to untreated control; assay type: functional; in short: as §2
Escherichia coli [9] = test: Induction of photoactive porphyrins in Escherichia coli K-12 assessed as protoporphyrin level exposed to irradiation at 120 J.cm2 light by HPLC; assay type: functional, organism-based; in short: as §2
Staphylococcus aureus [10] = test: Induction of photoactive porphyrins in methicillin resistant Staphylococcus aureus assessed as porphyrin level per 10^-6 CFU microbial load incubated at 10 mM followed by irradiation at 120 J.cm2 light relative to untreated control; assay type: functional
In short: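 MRSA was washed in PBS pH 6.5 and held with substrate in PBS for 4 h in the dark at 37°C with shaking; a separate fraction was taken for porphyrin analysis. Pellets were extracted in ethanol/DMSO/acetic acid (80:20:1), sonicated 5 × 5 s at 0°C and centrifuged. Supernatant went to gradient HPLC with fluorescence detection (excitation 407, emission 620 nm). Total porphyrins are expressed as pmol·10⁻⁶ CFU.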

Pseudomonas aeruginosa [11] = test: Antibacterial activity against Pseudomonas aeruginosa assessed as microbial survival fraction incubated at 1 mM followed by irradiation at 120 J.cm2 light relative to untreated control; assay type: functional; in short: as §1
Escherichia coli [12] = test: Induction of photoactive porphyrins in Escherichia coli Ti05 assessed as porphyrin level per 10^-6 CFU microbial load incubated at 1 mM followed by irradiation at 120 J.cm2 light relative to untreated control; assay type: functional; in short: as §2
Escherichia coli [13] = test: Induction of photoactive porphyrins in Escherichia coli K-12 assessed as uroporphyrin level exposed to irradiation at 120 J.cm2 light by HPLC; assay type: functional, organism-based; in short: as §2
Escherichia coli [14] = test: Induction of photoactive porphyrins in Escherichia coli K-12 exposed to irradiation at 120 J.cm2 light by HPLC; assay type: functional, organism-based; in short: as §2
Escherichia coli [15] = test: Antibacterial activity against Escherichia coli K-12 assessed as microbial survival fraction incubated at 0.1 mM followed by irradiation at 120 J.cm2 light relative to untreated control; assay type: functional; in short: as §1
Escherichia coli [16] = test: Antibacterial activity against Escherichia coli K-12 assessed as reduction in microbial viability incubated at 10 mM followed by irradiation at 120 J.cm2 light; assay type: functional, organism-based; in short: as §1
Escherichia coli [17] = test: Induction of photoactive porphyrins in Escherichia coli K-12 at 10 mM exposed to irradiation at 120 J.cm2 light by HPLC; assay type: functional, organism-based; in short: as §2
Escherichia coli [18] = test: Induction of photoactive porphyrins in Escherichia coli Ti05 assessed as porphyrin level per 10^-6 CFU microbial load incubated at 10 mM followed by irradiation at 120 J.cm2 light relative to untreated control; assay type: functional; in short: as §2
Pseudomonas aeruginosa [19] = test: Antibacterial activity against Pseudomonas aeruginosa assessed as microbial survival fraction incubated at 10 mM followed by irradiation at 120 J.cm2 light relative to untreated control; assay type: functional; in short: as §1
Escherichia coli [20] = test: Induction of photoactive porphyrins in Escherichia coli K-12 assessed as porphyrin 7-CP level exposed to irradiation at 120 J.cm2 light by HPLC; assay type: functional, organism-based; in short: as §2
Escherichia coli [21] = test: Antibacterial activity against Escherichia coli K-12 assessed as microbial survival fraction incubated at 10 mM followed by irradiation at 120 J.cm2 light relative to untreated control; assay type: functional; in short: as §1
Escherichia coli [22] = test: Induction of photoactive porphyrins in Escherichia coli K-12 assessed as porphyrin 5-CP level exposed to irradiation at 120 J.cm2 light by HPLC; assay type: functional, organism-based; in short: as §2
Escherichia coli [23] = test: Antibacterial activity against Escherichia coli Ti05 assessed as microbial survival fraction incubated at 10 mM followed by irradiation at 120 J.cm2 light relative to untreated control; assay type: functional; in short: as §1
Escherichia coli [24] = test: Induction of photoactive porphyrins in Escherichia coli K-12 assessed as porphyrin 6-CP level exposed to irradiation at 120 J.cm2 light by HPLC; assay type: functional, organism-based; in short: as §2
Pseudomonas aeruginosa [25] = test: Induction of photoactive porphyrins in Pseudomonas aeruginosa assessed as porphyrin level per 10^-6 CFU microbial load incubated at 10 mM followed by irradiation at 120 J.cm2 light relative to untreated control
Escherichia coli [26] = test: Antibacterial activity against Escherichia coli K-12 assessed as reduction in microbial viability incubated at 30 mM for 4 hrs under dark condition; assay type: functional, organism-based; in short: as §3
Escherichia coli [27] = test: Induction of photoactive porphyrins in Escherichia coli K-12 assessed as porphyrin level per 10^-6 CFU microbial load incubated at 10 mM followed by irradiation at 120 J.cm2 light relative to untreated control; assay type: functional; in short: as §2

In the case of `NCC(=O)CCC(=O)O` [AMINOLEVULINIC ACID], the Ratio (Staphylococcus aureus [1]) is reported as 5e-06, the “growth inhibition (GI)” value (Escherichia coli [2]) is reported as “Active” and the Activity (Escherichia coli [3]) is reported as 7.5 pmol. For the same molecule, the Ratio (Escherichia coli [4]) was 5e-05, the “growth inhibition (GI)” value (Escherichia coli [5]) was “inactive” and the “growth inhibition (GI)” value (Escherichia coli [6]) was “Active”. For the same molecule, the “growth inhibition (GI)” value (Escherichia coli [7]) was “Active”, the Activity (Pseudomonas aeruginosa [8]) was 34.5 pmol and the Activity (Escherichia coli [9]) was “Active”. It also gave an Activity (Staphylococcus aureus [10]) of 6.6 pmol, a Ratio (Pseudomonas aeruginosa [11]) of 0.0019 and an Activity (Escherichia coli [12]) of 5.4 pmol. For the same molecule, the Activity (Escherichia coli [13]) was “Active”, the Activity (Escherichia coli [14]) was “Active” and the Ratio (Escherichia coli [15]) was 0.00048.
In the case of `CCCCOC(=O)CCC(=O)CN`, the “growth inhibition (GI)” value (Escherichia coli [16]) is reported as “Active” and the Activity (Escherichia coli [17]) is reported as “Active”.
For `CCCCCCOC(=O)CCC(=O)CN`, the “growth inhibition (GI)” value (Escherichia coli [16]) was “inactive” and the Activity (Escherichia coli [17]) was “inactive”.
For `CCCCCOC(=O)CCC(=O)CN`, the “growth inhibition (GI)” value (Escherichia coli [16]) was “inactive” and the Activity (Escherichia coli [17]) was “inactive”.
For `CCCCCCCCOC(=O)CCC(=O)CN`, the “growth inhibition (GI)” value (Escherichia coli [16]) was “inactive” and the Activity (Escherichia coli [17]) was “inactive”.
Work on `COC(=O)CCC(=O)CN` [METHYL AMINOLEVULINATE] yielded an Activity (Escherichia coli [18]) of 10.2 pmol, a Ratio (Staphylococcus aureus [1]) of 0.00078 and a Ratio (Pseudomonas aeruginosa [19]) of 0.012. The Activity (Escherichia coli [20]) was “Active”, the “growth inhibition (GI)” value (Escherichia coli [16]) was “Active” and the Ratio (Escherichia coli [21]) was 8.1e-06. For the same molecule, the Activity (Escherichia coli [22]) was “Active”, the Ratio (Escherichia coli [23]) was 2e-05 and the Activity (Escherichia coli [24]) was “Active”. For the same molecule, the Activity (Pseudomonas aeruginosa [25]) was 6 pmol, the Activity (Staphylococcus aureus [10]) was 2.5 pmol and the Activity (Escherichia coli [13]) was “Active”. For the same molecule, the “growth inhibition (GI)” value (Escherichia coli [26]) was “Active” and the Activity (Escherichia coli [27]) was 12.5 pmol.
